Screening results deposited in PubChem by Broad Institute.
A1 apoptosis 2: A1 inhibitors via caspase activation, primary screen, cell-based, luminescence, HTS, two replicates; 24,000 tested, under 10 active; MEF A1-2A-BIM cells, caspase-Glo luminescence, 3 h; percent of clofoctol response, DMSO zero; caspase activation, % (test concentration not listed); in the data active = caspase activation above about 5.9%; inconclusive = no clear call, values can overlap the other calls; inactive = below about 2.2%
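Test system – A1-2A-BIM-expressing MEF cells · Input – 2500 cells/well · Medium – RPMI-1640 growth medium with 10% FBS · Compound dosing – 50 nL pinned compound · Timing – 3 h compound exposure at 37 °C · Technique – Caspase-Glo luminescence (DEVD substrate) · Evaluation – Caspase-3/7 activity from luminescence increase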
T cruzi HTS: inhibitors of intracellular Trypanosoma cruzi, primary screen, cell-based, plate reader, single point, set 2 | intracellular Trypanosoma cruzi in host cells | AID 651903, 2012 | activity score (inhibition), % at 5.01 µM | actives 4.9% (n = 22,000); in the data active = activity score above about 55%; inconclusive = no clear call, values can overlap the other calls;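 note: parasites and compound incubated about four days before reading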
INS-1E rescue: protection of INS-1E cells from cytokine death, primary screen, ATP luminescence, single point; INS-1E cytokine-induced death, 48 h; normalised: neutral wells 0, positive control 100; protection from cytokine-induced ATP loss, % at 10 µM; actives 0.1% (n = 20,000); AID 488910, 2010;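 active = mean replicate protection from cytokine-induced ATP loss at least 50% and at least 75% of replicates each reaching 50%; inconclusive = meets only one of the two criteria, mean or replicate share; inactive = fails both the mean and replicate share criteria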
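Material: INS-1E rat cells; Quantity: 8000 cells/well; Buffer or medium: phenol-red-free RPMI with 5% fetal bovine serum; Probe or stimulus: cytokine cocktail of IFN-γ, TNF-α and IL-1β; Compound dosing: single test concentration per compound, delivered by pin transfer; Incubation: 48 h co-treatment, 10 min post-lysis read; Signal: CellTiter-Glo luminescence.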
A number is an active result; . = inactive; ? = inconclusive; / = no result given. The sample as a whole holds a higher share of hits than the screen did.

SMILES	A1 apoptosis 2	T cruzi HTS	INS-1E rescue
C[C@H]1CN([C@@H](C)CO)C(=O)c2cccc(NC(=O)Nc3ccc(F)cc3)c2O[C@H]1CN(C)Cc1ccc(C(=O)Nc2ccccc2N)cc1	/	58.7	.
CC(/C=C/C(=O)NO)=C\c1ccccc1OC[C@@H]1[C@H]2C[C@H]3c4[nH]c5ccccc5c4CCN3C[C@@H]2CC[C@@H]1O	.	/	/
C[C@H](CO)N1C[C@H](C)[C@H](CN(C)Cc2ccc(Cl)c(Cl)c2)Oc2c(NC(=O)Nc3ccc(F)cc3)cccc2C1=O	/	.	.
C[C@@H]1CN([C@H](C)CO)C(=O)c2cccc(NC(=O)c3ccncc3)c2O[C@H]1CN(C)CC1CC1	.	56	.
CC(C)(C)OC(=O)NC1(/C=N/NC(=O)c2ccccn2)CCCC1	/	.	.
COCC1=C2[C@@H](c3ccccc3)OB(O)C[C@@H]2[C@@H]2C(=O)N(C)C(=O)[C@@H]2C1	.	/	/
C[C@@H]1CN([C@H](C)CO)C(=O)c2cccc(NC(=O)c3nc4ccccc4s3)c2O[C@H]1CN(C)C(=O)Nc1ccc(C(F)(F)F)cc1	.	61	.
COC(=O)CCCCCCC(=O)N/N=C/[C@H](O)[C@@H](O)[C@H](O[C@@H]1O[C@H](CO)[C@H](O)[C@H](O)[C@H]1O)[C@H](O)CO	.	.	.
C[C@H]1CN([C@@H](C)CO)C(=O)c2cc(NS(=O)(=O)c3ccc(F)cc3)ccc2O[C@@H]1CN(C)Cc1ccc(Oc2ccccc2)cc1	/	69	.
COc1ccc(NC(=O)Nc2ccc3c(c2)CC(=O)N([C@H](C)CO)C[C@H](C)[C@H](CN(C)S(=O)(=O)c2ccc(C)cc2)O3)cc1	.	.	.
O=C(O)CCCCCCC(=O)N/N=C/c1ccccc1Cl	/	.	.
COC(=O)CCCCCCC(=O)N/N=C/c1ccc(O)cc1Br	.	.	.
C[C@H](CO)N1C[C@H](C)[C@H](CN(C)CC2CC2)Oc2c(NC(=O)c3ccncc3)cccc2C1=O	.	.	.
C[C@@H]1CCCCO[C@H](CN(C)Cc2ccc(C(F)(F)F)cc2)[C@@H](C)CN([C@@H](C)CO)C(=O)c2cc(NC(=O)Nc3ccc(F)cc3)ccc2O1	.	/	/
C[C@H]1CN([C@@H](C)CO)C(=O)Cc2cc(NS(=O)(=O)c3ccc(Cl)cc3)ccc2O[C@H]1CN(C)Cc1ccccc1	/	75.5	.
C[C@@H]1CN([C@H](C)CO)C(=O)c2cccc(NC(=O)CCCCCC(=O)Nc3ccccc3N)c2O[C@@H]1CN(C)Cc1ccc(Oc2ccccc2)cc1	.	.	.
Cc1ccc(O)c(/C=N/NC(=O)c2ccccc2O)c1	/	.	.
C[C@@H]1CN([C@@H](C)CO)C(=O)c2cccc(NS(=O)(=O)c3cn(C)cn3)c2O[C@H]1CN(C)CC1CCCCC1	/	62	.
O=C(CCCCCC(=O)N/N=C/c1ccco1)NO	.	/	/
CNC[C@@H]1Oc2ncc(-c3cc4ccccc4o3)cc2C(=O)N([C@H](C)CO)C[C@@H]1C	.	79	/
Cc1noc(C)c1S(=O)(=O)Nc1ccc2c(c1)CC(=O)N([C@H](C)CO)C[C@@H](C)[C@@H](CN(C)Cc1ccc(Oc3ccccc3)cc1)O2	.	67	.
C[C@@H]1CN([C@H](C)CO)C(=O)c2cc(NC(=O)Cc3cn(C)c4ccccc34)ccc2O[C@H]1CN(C)Cc1ccc(-c2ccccc2)cc1	.	.	.
C[C@H](CO)N1C[C@H](C)[C@H](CN(C)C(=O)Nc2ccccc2)Oc2ncc(C#Cc3cccc(F)c3)cc2C1=O	.	.	.
CC(C)(C)OC(=O)CC[C@@]12N=C(c3ccc(OCCCO)cc3)O[C@@H]1c1ccccc1N(CCS(=O)(=O)c1ccccc1)C2=O	.	/	/
C[C@@H]1CN([C@@H](C)CO)C(=O)c2cccc(NC(=O)CCCCCC(=O)Nc3ccccc3N)c2O[C@@H]1CN(C)Cc1ccccc1	/	.	.
SMILES	A1 apoptosis 2	T cruzi HTS	INS-1E rescue
C[C@@H]1CN([C@@H](C)CO)C(=O)Cc2cc(NS(=O)(=O)c3cccs3)ccc2O[C@H]1CN(C)S(=O)(=O)c1ccc(Cl)cc1	.	/	/
C[C@@H]1CN([C@H](C)CO)C(=O)c2cccc(NC(=O)Nc3ccccc3)c2O[C@@H]1CN(C)Cc1ccc(C(=O)Nc2ccccc2N)cc1	.	70.2	.
O=C(NO)c1cccc(C(=O)N/N=C/c2cccc(Oc3ccccc3)c2)c1	.	.	.
C[C@H]1CN([C@@H](C)CO)C(=O)c2cccc(NC(=O)c3ccncc3)c2O[C@H]1CN(C)C(=O)Nc1ccc(F)cc1	/	63.9	.
COc1cc(Br)c(/C=N/NC(=O)c2ccc(C(=O)NO)cc2)cc1OC	.	/	/
C[C@H]1CN([C@@H](C)CO)C(=O)c2cc(NS(=O)(=O)c3ccc(Cl)cc3)ccc2O[C@@H]1CN(C)Cc1ccc(Cl)c(Cl)c1	.	.	.
COc1ccc(S(=O)(=O)Nc2ccc3c(c2)CC(=O)N([C@H](C)CO)C[C@@H](C)[C@H](CN(C)Cc2ccc(Cl)c(Cl)c2)O3)cc1	/	70	.
C[C@@H]1CCCCO[C@H](CN(C)C(=O)c2ccccc2)[C@@H](C)CN([C@@H](C)CO)C(=O)c2cc(NC(=O)Nc3ccc(C(F)(F)F)cc3)ccc2O1	.	/	/
Cc1nc(S(=O)(=O)N[C@H]2CCN(Cc3cccc(OCCO)c3)C2)cn1C	.	/	/
C[C@@H]1CCCCO[C@H](CN(C)Cc2ccc(C(F)(F)F)cc2)[C@@H](C)CN([C@H](C)CO)C(=O)c2cc(NC(=O)Nc3cccc4ccccc34)ccc2O1	/	74	.
COc1cc(/C=N/NC(=O)c2cccc(C(=O)NO)c2)cc(OC)c1OC	/	.	.
COc1ccc([Si](C)(C)[C@H]2[C@H](CCO)O[C@@]3(C(=O)N(c4ccccc4)c4ccccc43)[C@@H]2C)cc1	.	/	/
C[C@H](CO)N1C[C@H](C)[C@H](CN(C)Cc2ccc(Cl)c(Cl)c2)Oc2c(NC(=O)CCCCCC(=O)Nc3ccccc3N)cccc2C1=O	.	65.9	.
C[C@H]1CN([C@@H](C)CO)C(=O)c2cccc(NC(=O)c3nc4ccccc4s3)c2O[C@H]1CN(C)Cc1ccc(C(=O)Nc2ccccc2N)cc1	.	79	.
C[C@@H]1CN([C@@H](C)CO)C(=O)Cc2cc(NS(=O)(=O)c3ccc(F)cc3)ccc2O[C@@H]1CN(C)Cc1ccc(Oc2ccccc2)cc1	/	75.1	.
COc1ccc([Si](C)(C)[C@@H]2[C@@H](CCO)O[C@]3(C(=O)N4c5c(cc(OC)cc53)C(C)=CC4(C)C)[C@H]2C)cc1	27	/	/
O=C1O[C@H](c2ccccc2)[C@H](c2ccccc2)N2[C@H]1[C@@H](C(=O)N1CCN(c3ncccn3)CC1)[C@]1(C(=O)Nc3ccccc31)[C@H]2c1ccccc1OCCO	.	/	/
